Activity calls are given as the source filed them. The rule behind the calls is not given here. Bounds are passed on as bounds.

Data set [1] deals with MCF-10A. Briefly: Cytotoxicity in human MCF10A cells at 5 uM at 24 hrs by alamarBlue assay. It counts as cell-based. A general note: Alamar Blue is a resazurin reagent that responds to reducing activity.
For data set [2], the system named is MCF-10A. Description: Cytotoxicity in human MCF10A cells at 5 uM at 48 hrs by alamarBlue assay. The class given is cell-based.
In data set [3] the test system is MCF-10A. Description: Cytotoxicity in human MCF10A cells at 1 uM after 24 to 48 hrs by alamarBlue assay. The class given is cell-based.
For data set [4], the system named is MCF7. Description: Antiproliferative activity in human MCF7 cells assessed as cell viability after 48 hrs by alamarBlue assay. It counts as functional, cell-based. The settings on record: MCF7, 48 h. In short, it runs like this: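 Cells were seeded at 2.5×10^4 cells/mL and treated after 24 h with vehicle (0.1% v/v ethanol) or a dose range (0.1–20 μM) for 48 h at 37 °C in 5% CO2. Media-only blanks were subtracted, and viability is given as % of vehicle. Sextuplicate wells, three independent experiments.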

Data set [5] deals with MCF7. Briefly: Induction of reactive oxygen species generation in human MCF7 cells assessed as decrease in cell viability at 5 to 20 uM in presence of N-acetyl cysteine after 48 hrs by alamarBlue assay. It counts as functional, cell-based. An outline of the steps:
(§1)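 MCF-7 cells were seeded at 2.5×10^4 cells/mL and left to adhere. They were pre-treated 1 h with N-acetyl cysteine (1 mM) or Trolox (100 μM), then exposed to test agents for 48 h. Viability was measured by alamarBlue fluorescence as % of ethanol vehicle control. Mean of three independent experiments.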

Data set [6] relates to MCF7. Briefly: Induction of reactive oxygen species generation in human MCF7 cells assessed as decrease in cell viability at 5 to 20 uM in presence of trolox after 48 hrs by alamarBlue assay. The class given is functional, cell-based. In short, it runs like this:
as §1

Data set [7] is filed under the species Homo sapiens. Briefly: Induction of tubulin depolymerization in human MCF7 cells at 1 uM after 4 hrs by Western blot method. It counts as cell-based. In short, it runs like this: (§2)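 MCF-7 (1×10^6/well) or Jurkat cells were treated for 4 h with 1–20 μM or 0.1% ethanol. Cells were lysed in microtubule-preserving buffer (0.1 M PIPES pH 6.9, 2 M glycerol, 5 mM MgCl2, 2 mM EGTA, 0.5% Triton X-100, 4 μM paclitaxel) and centrifuged at 20,000g for 45 min. Soluble (supernatant) and polymer (pellet) fractions, 30 μg protein each, were immunoblotted for α-tubulin with a GAPDH loading control. Three experiments.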
A general note: Immunoblotting shows a protein as a band on a membrane.

The species named for data set [8] is Homo sapiens. Briefly: Induction of tubulin depolymerization in human Jurkat cells at 1 uM after 4 hrs by Western blot method. The class given is cell-based. An outline of the steps:
as §2

Data set [9] concerns MCF7. Briefly: Induction of reactive oxygen species generation in human MCF7 cells assessed as decrease in cell viability at 10 uM in presence of N-acetyl cysteine after 48 hrs by alamarBlue assay. It counts as functional, cell-based. An outline of the steps:
as §1

Turning to `COc1cccc(/C=C/C(=O)N2CCC=CC2=O)c1`, the Activity is over 90% with MCF-10A [1], over 80% in the data set with MCF-10A [2] and “Non-Toxic” in the data set on MCF-10A [3]. Besides, the IC50 in the data set on MCF7 [4] amounted to 7.5 µM.
Take `COc1cc(OC)c(OC)cc1/C=C/C(=O)N1CCC=CC1=O`: the Activity in the data set on MCF-10A [1] is over 90%; with MCF-10A [2], over 80%; with MCF-10A [3] it was “Non-Toxic”. Besides, the outcome with MCF7 [5] and in the data set on MCF7 [6] was inactive. Also, the IC50 with MCF7 [4] was 3.4 µM.
For the molecule `CC(=O)O[C@H]1C(=O)[C@@]2(C)[C@H]([C@H](OC(=O)c3ccccc3)[C@]3(O)C[C@H](OC(=O)[C@H](O)[C@@H](NC(=O)c4ccccc4)c4ccccc4)C(C)=C1C3(C)C)[C@]1(OC(C)=O)CO[C@@H]1C[C@@H]2O`, the result in the data set listed under Homo sapiens [7] and in the data set listed under Homo sapiens [8] was inactive.
As for `COC(=O)Nc1nc2cc(C(=O)c3cccs3)ccc2[nH]1`, the outcome in the data set listed under Homo sapiens [7] and in the data set listed under Homo sapiens [8] was Active.
With `COc1cc(/C=C/C(=O)c2ccccc2)cc(OC)c1OC`, in the data set with MCF7 [9], the outcome was inactive.

By IC50 is commonly meant the concentration that gives 50% inhibition.

The values above are taken from ChEMBL document CHEMBL4041479, “Piperlongumine (piplartine) and analogues: Antiproliferative microtubule-destabilising agents” (Eur J Med Chem, 2017).
